Active and inactive are the calls of the source. The calls are words filed in the database; no cut-off is given here.
Columns and labels:
[1] = target: T1, Toll-like receptor 8 (Homo sapiens, UniProt Q9NR97); experiment: Antagonist activity at TLR8 expressed in HEK293 cells co-transfected with NF-kappaB/sAP gene assessed as inhibition of CL075-induced NF-kappaB activation by reporter gene assay; format: functional, cell-based
T1 sequence (Q9NR97 whole entry): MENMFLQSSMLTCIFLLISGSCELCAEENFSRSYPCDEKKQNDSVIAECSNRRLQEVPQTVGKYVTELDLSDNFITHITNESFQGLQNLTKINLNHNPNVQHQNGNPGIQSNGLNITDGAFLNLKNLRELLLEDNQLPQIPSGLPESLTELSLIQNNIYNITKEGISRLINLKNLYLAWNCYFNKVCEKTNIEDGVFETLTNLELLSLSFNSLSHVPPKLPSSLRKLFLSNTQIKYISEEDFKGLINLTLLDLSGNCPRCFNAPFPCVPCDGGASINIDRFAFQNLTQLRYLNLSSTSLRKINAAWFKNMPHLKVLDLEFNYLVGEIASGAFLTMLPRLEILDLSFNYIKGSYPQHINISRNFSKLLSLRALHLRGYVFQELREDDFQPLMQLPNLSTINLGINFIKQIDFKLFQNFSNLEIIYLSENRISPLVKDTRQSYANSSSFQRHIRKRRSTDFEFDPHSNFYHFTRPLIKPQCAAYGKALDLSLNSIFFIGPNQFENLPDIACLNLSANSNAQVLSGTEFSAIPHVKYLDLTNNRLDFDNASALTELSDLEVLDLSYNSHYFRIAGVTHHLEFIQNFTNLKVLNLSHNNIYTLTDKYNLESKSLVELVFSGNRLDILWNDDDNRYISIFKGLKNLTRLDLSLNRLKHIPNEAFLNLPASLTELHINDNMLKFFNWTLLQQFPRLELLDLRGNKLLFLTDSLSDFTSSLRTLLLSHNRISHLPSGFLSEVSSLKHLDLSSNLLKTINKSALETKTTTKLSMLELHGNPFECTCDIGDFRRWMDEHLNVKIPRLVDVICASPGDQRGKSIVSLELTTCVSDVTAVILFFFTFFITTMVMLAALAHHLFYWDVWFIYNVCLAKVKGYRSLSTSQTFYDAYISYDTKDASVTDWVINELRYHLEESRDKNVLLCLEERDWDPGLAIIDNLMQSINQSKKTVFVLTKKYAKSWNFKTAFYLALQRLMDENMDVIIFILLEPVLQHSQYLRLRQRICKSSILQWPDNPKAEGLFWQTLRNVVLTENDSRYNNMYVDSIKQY

[2] = target: T2, Toll-like receptor 7 (Homo sapiens) (UniProt Q9NYK1); experiment: Antagonist activity at TLR7 expressed in HEK293 cells co-transfected with NF-kappaB/sAP gene assessed as inhibition of gardiquimod-induced NF-kappaB activation at 250 uM by reporter gene assay; format: functional, cell-based
T2 sequence (whole entry): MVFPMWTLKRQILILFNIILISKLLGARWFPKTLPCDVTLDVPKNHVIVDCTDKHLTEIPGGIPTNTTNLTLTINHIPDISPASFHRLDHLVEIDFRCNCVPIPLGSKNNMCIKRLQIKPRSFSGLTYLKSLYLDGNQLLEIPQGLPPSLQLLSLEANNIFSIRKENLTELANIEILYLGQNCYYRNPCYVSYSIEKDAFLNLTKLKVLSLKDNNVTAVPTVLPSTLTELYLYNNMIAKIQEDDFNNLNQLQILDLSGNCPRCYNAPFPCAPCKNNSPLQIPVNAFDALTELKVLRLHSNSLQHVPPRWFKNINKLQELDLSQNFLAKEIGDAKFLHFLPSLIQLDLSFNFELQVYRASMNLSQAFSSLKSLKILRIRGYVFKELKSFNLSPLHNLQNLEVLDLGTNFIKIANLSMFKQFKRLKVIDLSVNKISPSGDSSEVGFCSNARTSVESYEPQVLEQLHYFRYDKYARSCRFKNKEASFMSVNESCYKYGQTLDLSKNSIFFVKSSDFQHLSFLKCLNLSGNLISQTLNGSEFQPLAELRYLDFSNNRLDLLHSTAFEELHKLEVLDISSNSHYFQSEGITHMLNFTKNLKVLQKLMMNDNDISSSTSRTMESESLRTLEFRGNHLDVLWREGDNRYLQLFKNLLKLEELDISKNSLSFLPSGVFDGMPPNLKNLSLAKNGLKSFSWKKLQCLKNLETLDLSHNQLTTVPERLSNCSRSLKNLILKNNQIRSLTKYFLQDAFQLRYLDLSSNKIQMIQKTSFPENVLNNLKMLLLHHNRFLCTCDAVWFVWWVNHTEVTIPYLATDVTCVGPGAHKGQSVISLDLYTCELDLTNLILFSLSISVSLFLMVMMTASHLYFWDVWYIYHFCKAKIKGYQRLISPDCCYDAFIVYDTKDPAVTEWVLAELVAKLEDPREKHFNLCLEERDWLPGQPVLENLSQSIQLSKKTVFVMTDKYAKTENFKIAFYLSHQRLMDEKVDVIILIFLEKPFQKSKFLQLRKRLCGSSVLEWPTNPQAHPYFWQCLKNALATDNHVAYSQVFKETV
Method in brief: (§1)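 HEK-Blue-7 cells (HEK293 stably carrying TLR7 plus NF-κB/AP-1-driven secreted alkaline phosphatase), kept in selection medium with zeocin and normocin. Seeded at ~10⁵ cells/mL and grown to confluency, then stimulated with gardiquimod 1 μg/mL while serially diluted compounds were added at the same time (highest 250 μM). Incubated overnight; supernatant sAP read with chromogen at 620 nm; duplicates or quadruplicates.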

[3] = target: T3, Toll-like receptor 7 (Homo sapiens, UniProt Q9NYK1); experiment: Antagonist activity at TLR7 expressed in HEK293 cells co-transfected with NF-kappaB/sAP gene assessed as inhibition of 1 ug/ml of gardiquimod-induced NF-kappaB activation by reporter gene assay; format: functional, cell-based; method in brief: as §1
T3 sequence (Q9NYK1 whole entry): T2 sequence (whole entry)

[4] = target: T3, Toll-like receptor 7; experiment: Antagonist activity at TLR7 expressed in HEK293 cells co-transfected with NF-kappaB/sAP gene assessed as inhibition of 250 ng/ml of gardiquimod-induced NF-kappaB activation by reporter gene assay
[5] = target: Toll-like receptor 8 (Homo sapiens) (UniProt Q9NR97); experiment: Antagonist activity at TLR8 expressed in HEK293 cells co-transfected with NF-kappaB/sAP gene assessed as inhibition of CL075-induced NF-kappaB activation at 250 uM by reporter gene assay

| IC50 [1] [µM] | inhibition [2] | IC50 [3] [µM] | IC50 [4] [µM] | inhibition [5] | Structure (SMILES) |
| --- | --- | --- | --- | --- | --- |
| 46.5 | inactive | – | – | – | CCNCc1nc2c3ccccc3[n+]([O-])cc2n1CC(C)(C)O |
| 24.3 | – | 22 | – | – | Cn1c(C2CCCCC2)nc2c3ccccc3ncc21 |
| 10.1 | – | 8.58 | – | – | C#CCn1c(CCCCCCCCC)nc2c3ccccc3ncc21 |
| 25.8 | – | 21.6 | – | – | Cn1c(-c2ccccc2)nc2c3ccccc3ncc21 |
| – | – | 30.4 | – | – | CCNCc1nc2c3ccccc3ncc2n1C |
| 28.1 | – | 26.1 | – | – | C#CCn1c(CNCC)nc2c3ccccc3ncc21 |
| 40 | – | 19.9 | – | – | COc1ccc(Cn2c(C3CCCCC3)nc3c4ccccc4ncc32)cc1 |
| 20.3 | inactive | – | – | – | OCCCn1c(C2CCCCC2)nc2c3ccccc3ncc21 |
| – | – | 19.4 | – | – | CCCCCCCCCc1nc2c3ccccc3ncc2n1Cc1ccc(OC)cc1 |
| 59.6 | – | 28 | – | – | CCNCc1nc2c3ccccc3ncc2n1Cc1ccc(OC)cc1 |
| 4.55 | – | 2.79 | 0.82 | – | COc1ccc(Cn2c(-c3ccccc3)nc3c4ccccc4[n+](Cc4ccc(OC)cc4)cc32)cc1 |
| 38.4 | inactive | – | – | – | CC(C)(O)Cn1c(-c2ccccc2)nc2c3ccccc3ncc21 |
| 4.81 | inactive | – | – | – | CCCCCCCCCc1nc2c3ccccc3ncc2n1CCCO |
| – | – | 10.1 | – | – | CCCCCCCCCc1nc2c3ccccc3ncc2n1C |
| – | inactive | – | – | inactive | CCNCc1nc2c3ccccc3ncc2n1CCCO |
| 37.2 | inactive | – | – | – | OCCCn1c(-c2ccccc2)nc2c3ccccc3ncc21 |
| 21.1 | – | 21.9 | – | – | C#CCn1c(C2CCCCC2)nc2c3ccccc3ncc21 |
| 13.7 | – | 14.8 | – | – | C#CCn1c(-c2ccccc2)nc2c3ccccc3ncc21 |
| 21.2 | inactive | – | – | – | CCNCc1nc2c3ccccc3nc(NC(=O)c3ccccc3)c2n1CC(C)(C)O |
| 38.7 | inactive | – | – | – | CC(C)(O)Cn1c(C2CCCCC2)nc2c3ccccc3ncc21 |
| – | – | 14.4 | – | – | CCCCCCCCCc1nc2c3ccccc3ncc2n1CC(C)(C)O |
| – | inactive | – | – | inactive | COc1ccc(Cn2c(-c3ccccc3)nc3c4ccccc4ncc32)cc1 |

Source: ChEMBL document CHEMBL1795244, “Preliminary evaluation of a 3H imidazoquinoline library as dual TLR7/TLR8 antagonists” (Bioorg Med Chem, 2011)
